Laboratory results: ChEMBL document CHEMBL3097989, “Antimicrobial activity of de novo designed cationic peptides against multi-resistant clinical isolates” (Eur J Med Chem, 2014)

Tests used:
Klebsiella pneumoniae [1] = experiment: Antibacterial activity against Klebsiella pneumoniae M9491 clinical isolate expressing blaMOX gene by microdilution test; type: functional
Summary of the method: (§1)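 MIC by standard broth microdilution following CLSI recommendations, in Mueller Hinton broth supplemented with Ca²⁺ (20-25mg/L) and Mg²⁺ (10-12.5mg/L); peptides tested against a panel of multi-resistant clinical isolates plus ATCC reference strains.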

Klebsiella pneumoniae [2] = experiment: Antibacterial activity against Klebsiella pneumoniae PFAV3 by microdilution test; type: functional; summary of the method: as §1
Acinetobacter sp. [3] = experiment: Antibacterial activity against Acinetobacter sp. M7978 clinical isolate expressing blaIMP-1 gene by microdilution test; type: functional; summary of the method: as §1
Acinetobacter sp. [4] = experiment: Antibacterial activity against Acinetobacter sp. M5277 clinical isolate expressing blaPER gene by microdilution test; type: functional; summary of the method: as §1
Acinetobacter sp. [5] = experiment: Antibacterial activity against Acinetobacter sp. PFAV1 clinical isolate expressing blaOXA-51, blaOXA-58 and blaPER gene by microdilution test; type: functional; summary of the method: as §1
Acinetobacter sp. [6] = experiment: Antibacterial activity against Acinetobacter sp. M5179 clinical isolate expressing blaOXA-51 gene by microdilution test; type: functional; summary of the method: as §1
Acinetobacter sp. [7] = experiment: Antibacterial activity against Acinetobacter sp. M5282 clinical isolate expressing blaOXA-51 gene by microdilution test; type: functional; summary of the method: as §1
Acinetobacter sp. [8] = experiment: Antibacterial activity against Acinetobacter sp. M13523 clinical isolate expressing blaOXA-51 gene by microdilution test; type: functional; summary of the method: as §1
Pseudomonas aeruginosa [9] = experiment: Antibacterial activity against Pseudomonas aeruginosa M7712 clinical isolate expressing blaSPM gene by microdilution test; type: functional
Summary of the method: (§2)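 MIC by standard broth microdilution following CLSI recommendations, in Mueller Hinton broth supplemented with Ca²⁺ (20-25 mg/L) and Mg²⁺ (10-12.5 mg/L); ATCC reference strains included in the panel.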

Pseudomonas aeruginosa [10] = experiment: Antibacterial activity against Pseudomonas aeruginosa M7525 clinical isolate expressing blaSPM gene by microdilution test; type: functional; summary of the method: as §2
Pseudomonas aeruginosa [11] = experiment: Antibacterial activity against Pseudomonas aeruginosa M5200 clinical isolate expressing blaVIM and blaGES-1 gene by microdilution test; type: functional; summary of the method: as §2
Pseudomonas aeruginosa [12] = experiment: Antibacterial activity against Pseudomonas aeruginosa M5109 clinical isolate expressing blaVIM and blaGES-1 gene by microdilution test; type: functional; summary of the method: as §2
Pseudomonas aeruginosa [13] = experiment: Antibacterial activity against Pseudomonas aeruginosa M13513 clinical isolate expressing blaKPC-2 gene by microdilution test; type: functional; summary of the method: as §1
Pseudomonas aeruginosa [14] = experiment: Antibacterial activity against Pseudomonas aeruginosa M7907 clinical isolate expressing blaPER gene by microdilution test; type: functional; summary of the method: as §2
Pseudomonas aeruginosa [15] = experiment: Antibacterial activity against Pseudomonas aeruginosa ATCC 27853 by microdilution test; type: functional; summary of the method: as §1
[16] = Toxicity in human RBC assessed as hemolytic activity relative to control; type: cell-based, Erythrocyte; settings: red blood cells (RBC), read-out: Activity
Summary of the method: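 Heparinized human whole blood diluted 3x in PBS and centrifuged 10 min at 1500 rpm, repeated three times. Cells resuspended to 10% (v/v), then diluted to about 0.5% (v/v). Peptides added at various concentrations for 30 min at 37 °C. Supernatant absorbance read at 550 nm. Lysis calculated against buffer (0%) and water (100%). Readings taken in triplicate and averaged.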

Enterococcus gallinarum = experiment: Antibacterial activity against Enterococcus gallinarum M2685 clinical isolate expressing vanC1 and vanA gene by microdilution test; type: functional; summary of the method: as §1
Enterococcus faecium [17] = experiment: Antibacterial activity against Enterococcus faecium M2664 clinical isolate expressing vanA gene by microdilution test; type: functional; summary of the method: as §1
Enterococcus faecium [18] = experiment: Antibacterial activity against Enterococcus faecium M2304 clinical isolate expressing vanA gene by microdilution test; type: functional; summary of the method: as §1
Enterococcus faecium [19] = experiment: Antibacterial activity against Enterococcus faecium M2619 clinical isolate expressing vanB gene by microdilution test; type: functional; summary of the method: as §1
Enterococcus faecalis [20] = experiment: Antibacterial activity against Enterococcus faecalis M6983 clinical isolate expressing vanA gene by microdilution test; type: functional; summary of the method: as §1
Enterococcus faecalis [21] = experiment: Antibacterial activity against Enterococcus faecalis M4449 clinical isolate expressing vanA gene by microdilution test; type: functional; summary of the method: as §1
Enterococcus faecalis [22] = experiment: Antibacterial activity against Enterococcus faecalis M6534 clinical isolate expressing vanB gene by microdilution test; type: functional; summary of the method: as §1
Enterococcus faecalis [23] = experiment: Antibacterial activity against Enterococcus faecalis ATCC 51299 clinical isolate expressing vanB gene by microdilution test; type: functional; summary of the method: as §1
Staphylococcus cohnii = experiment: Antibacterial activity against Staphylococcus cohnii M6767 clinical isolate expressing mecA gene by microdilution test; type: functional; summary of the method: as §2
Staphylococcus warneri = experiment: Antibacterial activity against Staphylococcus warneri M6823 clinical isolate expressing mecA gene by microdilution test; type: functional; summary of the method: as §2
Staphylococcus hominis = experiment: Antibacterial activity against Staphylococcus hominis M2967 clinical isolate expressing mecA gene by microdilution test; type: functional; summary of the method: as §2
[24] = tested on: Staphylococcus saprophyticus; experiment: Antibacterial activity against Staphylococcus saprophyticus M2981 clinical isolate expressing mecA gene by microdilution test; type: functional; summary of the method: as §2
[25] = tested on: Staphylococcus saprophyticus; experiment: Antibacterial activity against Staphylococcus saprophyticus M4070 clinical isolate expressing mecA gene by microdilution test; type: functional; summary of the method: as §2
[26] = tested on: Staphylococcus epidermidis; experiment: Antibacterial activity against Staphylococcus epidermidis M2921 clinical isolate expressing mecA gene by microdilution test; type: functional; summary of the method: as §2
[27] = tested on: Staphylococcus epidermidis; experiment: Antibacterial activity against Staphylococcus epidermidis M2919 clinical isolate expressing mecA gene by microdilution test; type: functional; summary of the method: as §2
[28] = tested on: Staphylococcus epidermidis; experiment: Antibacterial activity against Staphylococcus epidermidis M2923 by microdilution test; type: functional; summary of the method: as §2
Staphylococcus aureus [29] = experiment: Antibacterial activity against Staphylococcus aureus M6820 clinical isolate expressing mecA gene by microdilution test; type: functional; summary of the method: as §2
Staphylococcus aureus [30] = experiment: Antibacterial activity against Staphylococcus aureus M4046 clinical isolate expressing mecA gene by microdilution test; type: functional; summary of the method: as §2
Staphylococcus aureus [31] = experiment: Antibacterial activity against Staphylococcus aureus M6794 clinical isolate expressing mecA gene by microdilution test; type: functional; summary of the method: as §2
Staphylococcus aureus [32] = experiment: Antibacterial activity against Staphylococcus aureus P239 clinical isolate expressing ermC gene by microdilution test; type: functional; summary of the method: as §2
Staphylococcus aureus [33] = experiment: Antibacterial activity against Staphylococcus aureus P204 clinical isolate expressing ermA gene by microdilution test; type: functional; summary of the method: as §2
Staphylococcus aureus [34] = experiment: Antibacterial activity against Staphylococcus aureus P28 clinical isolate expressing ermA gene by microdilution test; type: functional; summary of the method: as §2
Staphylococcus aureus [35] = experiment: Antibacterial activity against Staphylococcus aureus P33 clinical isolate expressing msrA gene by microdilution test; type: functional; summary of the method: as §2
Escherichia coli [36] = experiment: Antibacterial activity against Escherichia coli M9209 clinical isolate expressing blaKPC-2 gene by microdilution test; type: functional; summary of the method: as §1
Escherichia coli [37] = experiment: Antibacterial activity against Escherichia coli PABC11 clinical isolate expressing blaCTX-M-2 gene by microdilution test; type: functional; summary of the method: as §1
Escherichia coli [38] = experiment: Antibacterial activity against Escherichia coli PCOS15 clinical isolate expressing blaPER-2 and blaTEM-1 gene by microdilution test; type: functional; summary of the method: as §1
Escherichia coli [39] = experiment: Antibacterial activity against Escherichia coli PNEU23 clinical isolate expressing blaOXA-GIII and blaTEM-1 gene by microdilution test; type: functional; summary of the method: as §1
Escherichia coli [40] = experiment: Antibacterial activity against Escherichia coli M7859 clinical isolate expressing blaCIT gene by microdilution test; type: functional; summary of the method: as §1
Escherichia coli [41] = experiment: Antibacterial activity against Escherichia coli M9884 by microdilution test; type: functional; summary of the method: as §1
Klebsiella pneumoniae [42] = experiment: Antibacterial activity against Klebsiella pneumoniae M9885 clinical isolate expressing blaKPC-2 gene by microdilution test; type: functional; summary of the method: as §1
Klebsiella pneumoniae [43] = experiment: Antibacterial activity against Klebsiella pneumoniae M13540 clinical isolate expressing blaKPC-2 gene by microdilution test; type: functional; summary of the method: as §1
Klebsiella pneumoniae [44] = experiment: Antibacterial activity against Klebsiella pneumoniae M7647 clinical isolate expressing blaVIM, blaCTX-M-2, blaTEM-1 and blaSHV-1 gene by microdilution test; type: functional; summary of the method: as §1
Klebsiella pneumoniae [45] = experiment: Antibacterial activity against Klebsiella pneumoniae M5825 clinical isolate expressing blaGES-3 and blaCTX-M-2 gene by microdilution test; type: functional; summary of the method: as §1

H-GLLKKWLKKWKEFKRIVGY-NH2
MIC90 (Klebsiella pneumoniae [1]): 64 µg/mL | MIC90 (Klebsiella pneumoniae [2]): 128 µg/mL | MIC90 (Acinetobacter sp. [3]): 8 µg/mL | MIC90 (Acinetobacter sp. [4]): 8 µg/mL | MIC90 (Acinetobacter sp. [5]): 16 µg/mL | MIC90 (Acinetobacter sp. [6]): 32 µg/mL | MIC90 (Acinetobacter sp. [7]): 8 µg/mL | MIC90 (Acinetobacter sp. [8]): 4 µg/mL | MIC90 (Pseudomonas aeruginosa [9]): 64 µg/mL | MIC90 (Pseudomonas aeruginosa [10]): 64 µg/mL | MIC90 (Pseudomonas aeruginosa [11]): 64 µg/mL | MIC90 (Pseudomonas aeruginosa [12]): 64 µg/mL | MIC90 (Pseudomonas aeruginosa [13]): 64 µg/mL | MIC90 (Pseudomonas aeruginosa [14]): 64 µg/mL | MIC90 (Pseudomonas aeruginosa [15]): 64 µg/mL | hemolysis [16]: 39.8% | MIC90 (Enterococcus gallinarum): 16 µg/mL | MIC90 (Enterococcus faecium [17]): 8 µg/mL | MIC90 (Enterococcus faecium [18]): 16 µg/mL | MIC90 (Enterococcus faecium [19]): 16 µg/mL | MIC90 (Enterococcus faecalis [20]): 128 µg/mL | MIC90 (Enterococcus faecalis [21]): 128 µg/mL | MIC90 (Enterococcus faecalis [22]): 256 µg/mL | MIC90 (Enterococcus faecalis [23]): 256 µg/mL | MIC90 (Staphylococcus cohnii): 16 µg/mL | MIC90 (Staphylococcus warneri): 8 µg/mL | MIC90 (Staphylococcus hominis): 8 µg/mL | MIC90 [24]: 8 µg/mL | MIC90 [25]: 32 µg/mL | MIC90 [26]: 8 µg/mL | MIC90 [27]: 16 µg/mL | MIC90 [28]: 16 µg/mL | MIC90 (Staphylococcus aureus [29]): 128 µg/mL | MIC90 (Staphylococcus aureus [30]): 128 µg/mL | MIC90 (Staphylococcus aureus [31]): 64 µg/mL | MIC90 (Staphylococcus aureus [32]): 64 µg/mL | MIC90 (Staphylococcus aureus [33]): 64 µg/mL | MIC90 (Staphylococcus aureus [34]): 64 µg/mL | MIC90 (Staphylococcus aureus [35]): 128 µg/mL | MIC90 (Escherichia coli [36]): 64 µg/mL | MIC90 (Escherichia coli [37]): 32 µg/mL | MIC90 (Escherichia coli [38]): 64 µg/mL | MIC90 (Escherichia coli [39]): 32 µg/mL | MIC90 (Escherichia coli [40]): 32 µg/mL | MIC90 (Escherichia coli [41]): 32 µg/mL | MIC90 (Klebsiella pneumoniae [42]): 64 µg/mL | MIC90 (Klebsiella pneumoniae [43]): 16 µg/mL | MIC90 (Klebsiella pneumoniae [44]): 32 µg/mL | MIC90 (Klebsiella pneumoniae [45]): 8 µg/mL
